Measurements published in ChEMBL document CHEMBL3414425, “Synthesis and biological evaluation of new imidazo[2,1-b][1,3,4]thiadiazole-benzimidazole derivatives” (Eur J Med Chem, 2015).
Converted amounts (≈) assume the structure as drawn. The source made the active and inactive calls. The calls are words filed in the database; no cut-off is given here.

Assays:
Pseudomonas aeruginosa [1] = test: Antibacterial activity against Pseudomonas aeruginosa at 1 mg/ml incubated for 18 hrs by well plate technique; type: functional; conditions: for zone of inhibition at 1000 µg/mL: read-out: DIZ
Procedure, shortened: (§1)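 Bacteria kept on nutrient agar at 37 °C, grown statically in nutrient broth (start ~10-100 cfu/mL) at 37 °C for 18-24 h. Suspensions diluted in saline and spread on nutrient agar, then wells cut with a cork borer. Compound in DMSO at 1 or 0.5 mg/mL added to wells, 37 °C, 18 h. Inhibition zone diameter measured minus DMSO value; triplicate; streptomycin standard.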

[2] = Cytotoxicity against African green monkey Vero cells assessed as growth inhibition at 62.5 ug/ml after 72 hrs by MTT assay; type: cell-based; conditions: chlorocebus sabaeus, read-out: GI
Procedure, shortened: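 Vero cells grown in MEM + 10% FBS at 37 °C, 5% CO2. Seeded ~10,000 cells/well, 24 h to a partial monolayer. Compounds in DMSO diluted in MEM + 2% FBS (1 mg/ml stock, two-fold dilutions) for 72 h. MTT 3 h, formazan dissolved in propanol, A540. % inhibition = 100 − (mean OD test/mean OD control × 100).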

Escherichia coli [3] = test: Antibacterial activity against Escherichia coli at 1 mg/ml incubated for 18 hrs by well plate technique; type: functional; conditions: for zone of inhibition at 1000 µg/mL: read-out: DIZ; procedure, shortened: as §1
Aspergillus flavus [4] = test: Antifungal activity against Aspergillus flavus at 1 mg/ml incubated for 3 days; type: functional; conditions: for zone of inhibition at 1000 µg/mL: 72 h, read-out: IZ
Procedure, shortened: (§2)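 Well plate method on potato dextrose agar. Fungal stock suspended in distilled water with Tween 80 and swabbed over plates. Samples in DMSO at 1 and 0.5 mg/mL added to wells, incubated 25 °C for 3 days, then scored for inhibition zones; fluconazole standard.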

Salmonella typhi [5] = test: Antibacterial activity against Salmonella typhi at 0.5 mg/ml incubated for 18 hrs by well plate technique; type: functional; conditions: for diameter of the inhibition zone (DIZ): Salmonella enterica subsp. enterica serovar Typhi; for zone of inhibition at 500 µg/mL: Salmonella enterica, read-out: DIZ
Procedure, shortened: (§3)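 Well diffusion on nutrient agar; strains kept on nutrient agar at 37 °C, grown statically in nutrient broth 18-24 h at 37 °C, diluted in saline, 0.1 ml spread per plate. Compounds in DMSO at 1 and 0.5 mg/mL added to cork-bored wells; 18 h at 37 °C. Inhibition zone diameter measured, DMSO value subtracted; triplicate; streptomycin reference.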

Escherichia coli [6] = test: Antibacterial activity against Escherichia coli at 0.5 mg/ml incubated for 18 hrs by well plate technique; type: functional; conditions: for zone of inhibition at 500 µg/mL: read-out: DIZ; procedure, shortened: as §1
Salmonella typhi [7] = test: Antibacterial activity against Salmonella typhi at 1 mg/ml incubated for 18 hrs by well plate technique; type: functional; conditions: for diameter of the inhibition zone (DIZ): Salmonella enterica subsp. enterica serovar Typhi; for zone of inhibition at 1000 µg/mL: Salmonella enterica, read-out: DIZ; procedure, shortened: as §3
Candida albicans [8] = test: Antifungal activity against Candida albicans at 0.5 mg/ml incubated for 3 days; type: functional; conditions: for zone of inhibition at 500 µg/mL: 72 h, read-out: IZ; procedure, shortened: as §2
[9] = Antioxidant activity assessed as DPPH radical scavenging activity incubated for 10 mins by UV-visible spectrometry; type: physicochemical
Procedure, shortened: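 DPPH free-radical scavenging; absorbance read at 517 nm against a methanol blank. % scavenging = (A control − A sample)/A control × 100.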

Staphylococcus aureus [10] = test: Antibacterial activity against Staphylococcus aureus at 1 mg/ml incubated for 18 hrs by well plate technique; type: functional; conditions: for zone of inhibition at 1000 µg/mL: read-out: DIZ; procedure, shortened: as §1
Staphylococcus aureus [11] = test: Antibacterial activity against Staphylococcus aureus at 0.5 mg/ml incubated for 18 hrs by well plate technique; type: functional; conditions: for zone of inhibition at 500 µg/mL: read-out: DIZ; procedure, shortened: as §1
Candida albicans [12] = test: Antifungal activity against Candida albicans at 1 mg/ml incubated for 3 days; type: functional; conditions: for zone of inhibition at 1000 µg/mL: 72 h, read-out: IZ; procedure, shortened: as §2
Aspergillus flavus [13] = test: Antifungal activity against Aspergillus flavus at 0.5 mg/ml incubated for 3 days; type: functional; conditions: for zone of inhibition at 500 µg/mL: 72 h, read-out: IZ; procedure, shortened: as §2
[14] = system: Chrysosporium keratinophilum; test: Antifungal activity against Chrysosporium keratinophilum at 0.5 mg/ml incubated for 3 days; type: functional; conditions: for zone of inhibition at 500 µg/mL: 72 h, read-out: IZ; procedure, shortened: as §2
Pseudomonas aeruginosa [15] = test: Antibacterial activity against Pseudomonas aeruginosa at 0.5 mg/ml incubated for 18 hrs by well plate technique; type: functional; conditions: for zone of inhibition at 500 µg/mL: read-out: DIZ; procedure, shortened: as §1
[16] = system: Mycobacterium tuberculosis; test: Antitubercular activity against Mycobacterium tuberculosis H37Rv ATCC 27294/XDR-TB incubated for 28 days by agar dilution method; type: functional; conditions: 672 h
Procedure, shortened: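 Agar dilution: two-fold dilutions in Middlebrook 7H11 agar with OADC. Inoculum from fresh 7H11/OADC slants adjusted to 1 mg/mL wet weight in 0.05% Tween 80 saline, diluted 10^-2 (~10⁷ cfu/mL); 5 µL spotted per tube. Incubated 37 °C; MIC, lowest concentration fully inhibiting growth, read after 28 days, in triplicate.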

[17] = system: Chrysosporium keratinophilum; test: Antifungal activity against Chrysosporium keratinophilum at 1 mg/ml incubated for 3 days; type: functional; conditions: for zone of inhibition at 1000 µg/mL: 72 h, read-out: IZ; procedure, shortened: as §2

Row | SMILES | inhibition at 72 h, 62.5 ug/ml [2] | inhibition zone (IZ) (Aspergillus flavus [4]) | diameter of the inhibition zone (DIZ) (Salmonella typhi [5]) | diameter of the inhibition zone (DIZ) (Salmonella typhi [7]) | inhibition (INH) [9] | MIC [16] | zone of inhibition at 1000 µg/mL (Pseudomonas aeruginosa [1]) | zone of inhibition at 1000 µg/mL (Escherichia coli [3]) | zone of inhibition at 1000 µg/mL (Aspergillus flavus [4]) | zone of inhibition at 500 µg/mL (Salmonella typhi [5]) | zone of inhibition at 500 µg/mL (Escherichia coli [6]) | zone of inhibition at 1000 µg/mL (Salmonella typhi [7]) | zone of inhibition at 500 µg/mL (Candida albicans [8]) | zone of inhibition at 1000 µg/mL (Staphylococcus aureus [10]) | zone of inhibition at 500 µg/mL (Staphylococcus aureus [11]) | zone of inhibition at 1000 µg/mL (Candida albicans [12]) | zone of inhibition at 500 µg/mL (Aspergillus flavus [13]) | zone of inhibition at 500 µg/mL [14] | zone of inhibition at 500 µg/mL (Pseudomonas aeruginosa [15]) | zone of inhibition at 1000 µg/mL [17] | also measured
1 | COc1ccc(-c2nc3sc(C)nn3c2-c2nc3ccccc3[nH]2)cc1 | 7.1% | inactive | inactive | inactive | 21.4% | 6.25 µg/mL (≈ 17.3 µM) |  |  |  |  |  |  |  |  |  |  |  |  |  |  | diameter of the inhibition zone (DIZ) (Pseudomonas aeruginosa [1]): inactive; diameter of the inhibition zone (DIZ) (Escherichia coli [3]): inactive; diameter of the inhibition zone (DIZ) (Escherichia coli [6]): inactive; inhibition zone (IZ) (Candida albicans [8]): inactive; diameter of the inhibition zone (DIZ) (Staphylococcus aureus [10]): inactive; diameter of the inhibition zone (DIZ) (Staphylococcus aureus [11]): inactive; inhibition zone (IZ) (Candida albicans [12]): inactive; inhibition zone (IZ) (Aspergillus flavus [13]): inactive; inhibition zone (IZ) [14]: inactive; diameter of the inhibition zone (DIZ) (Pseudomonas aeruginosa [15]): inactive; inhibition zone (IZ) [17]: inactive
2 | Cc1nn2c(-c3nc4cc(Cl)ccc4[nH]3)c(-c3ccc(Cl)cc3)nc2s1 | 7.12% |  |  |  | 78.8% | 3.12 µg/mL (≈ 7.81 µM) | 4 mm | 4 mm | 3 mm | 2 mm | 2 mm | 4 mm | 2 mm | 3 mm | 2 mm | 4 mm | 1 mm | 3 mm | 1 mm | 5 mm | 
3 | Cc1ccc(-c2nc3sc(-c4ccc(Cl)cc4)nn3c2-c2nc3ccccc3[nH]2)cc1 | 12.2% |  |  |  | 45.7% | 3.12 µg/mL (≈ 7.07 µM) | 4 mm | 5 mm | 5 mm | 3 mm | 3 mm | 5 mm | 2 mm | 4 mm | 1 mm | 4 mm | 3 mm | 2 mm | 1 mm | 5 mm | 
4 | Cc1ccc(-c2nn3c(-c4nc5cc([N+](=O)[O-])ccc5[nH]4)c(-c4ccc(F)cc4)nc3s2)cc1 | 10.5% |  |  |  | 22.3% | 6.25 µg/mL (≈ 13.3 µM) | 3 mm | 4 mm | 5 mm | 1 mm | 2 mm | 4 mm | 2 mm | 4 mm | 2 mm | 5 mm | 2 mm | 2 mm | 2 mm | 4 mm | 
5 | Cc1ccc(-c2nc3sc(-c4ccc(Cl)cc4)nn3c2-c2nc3cc([N+](=O)[O-])ccc3[nH]2)cc1 | 8.85% | inactive | inactive | inactive | 26.3% | 6.25 µg/mL (≈ 12.8 µM) |  |  |  |  |  |  |  |  |  |  |  |  |  |  | diameter of the inhibition zone (DIZ) (Pseudomonas aeruginosa [1]): inactive; diameter of the inhibition zone (DIZ) (Escherichia coli [3]): inactive; diameter of the inhibition zone (DIZ) (Escherichia coli [6]): inactive; inhibition zone (IZ) (Candida albicans [8]): inactive; diameter of the inhibition zone (DIZ) (Staphylococcus aureus [10]): inactive; diameter of the inhibition zone (DIZ) (Staphylococcus aureus [11]): inactive; inhibition zone (IZ) (Candida albicans [12]): inactive; inhibition zone (IZ) (Aspergillus flavus [13]): inactive; inhibition zone (IZ) [14]: inactive; diameter of the inhibition zone (DIZ) (Pseudomonas aeruginosa [15]): inactive; inhibition zone (IZ) [17]: inactive
6 | Cc1nn2c(-c3nc4ccccc4[nH]3)c(-c3ccc(F)cc3)nc2s1 | 10.6% |  |  |  | 19.9% | 6.25 µg/mL (≈ 17.9 µM) | 3 mm | 4 mm | 3 mm | 1 mm | 3 mm | 2 mm | 1 mm | 2 mm | 1 mm | 2 mm | 2 mm | 3 mm | 2 mm | 4 mm | 
7 | Fc1ccc(-c2nc3sc(-c4ccc(Cl)cc4)nn3c2-c2nc3ccccc3[nH]2)cc1 | 10.7% |  |  |  | 21.7% | 3.12 µg/mL (≈ 7.01 µM) | 8 mm | 5 mm | 4 mm | 1 mm | 3 mm | 3 mm | 1 mm | 7 mm | 3 mm | 3 mm | 2 mm | 3 mm | 5 mm | 4 mm | 
8 | Cc1ccc(-c2nn3c(-c4nc5cc(Cl)ccc5[nH]4)c(-c4ccc(Cl)cc4)nc3s2)cc1 | 7.4% |  | inactive | inactive | 65.7% | 3.12 µg/mL (≈ 6.56 µM) | 3 mm | 4 mm | 5 mm |  | 2 mm |  | 4 mm | 5 mm | 3 mm | 6 mm | 2 mm | 1 mm | 2 mm | 3 mm | 
9 | Cc1ccc(-c2nn3c(-c4nc5ccccc5[nH]4)c(-c4ccc(Cl)cc4)nc3s2)cc1 | 13.3% | inactive |  |  | 18.8% | 3.12 µg/mL (≈ 7.07 µM) | 6 mm | 4 mm |  | 2 mm | 2 mm | 4 mm |  | 3 mm | 2 mm |  |  |  | 3 mm |  | inhibition zone (IZ) (Candida albicans [8]): inactive; inhibition zone (IZ) (Candida albicans [12]): inactive; inhibition zone (IZ) (Aspergillus flavus [13]): inactive; inhibition zone (IZ) [14]: inactive; inhibition zone (IZ) [17]: inactive
